Where two headings read alike, the source gives them in different places.
Columns and labels:
[1] = assay type: in vivo, healthy Chinese subjects; details: single oral 100 mg imrecoxib, plasma
Summary of the method: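 Open-label parallel Phase I study in healthy Chinese adults aged 18–85 y, BMI 19–28 kg/m2, 1:1 sex. Single 100 mg tablet of test compound taken orally with 240 mL water after a 4 h fast. EDTA blood drawn predose and 0.5–72 h after dosing; plasma stored at −70°C. Parent compound plus hydroxyl and carboxyl metabolites measured by LC-MS/MS (C18, MRM, acetonitrile precipitation, internal standard). Non-compartmental analysis; group geometric mean ratios with 90% CI.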

Safety and tolerability = assay type: in vivo, healthy Chinese subjects
Summary of the method: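 Single 100 mg oral tablet given after fasting; subjects kept in a supervised Phase I ward until 72 h post-dose. Tolerability tracked through adverse-event monitoring, physical examinations, haematology, blood biochemistry, urinalysis and 12-lead ECG; clinical laboratory tests run in a CAP-accredited hospital laboratory. Elderly and non-elderly groups assessed in parallel.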

COX-1/COX-2 = details: cited from earlier work
[2] = healthy subjects, single oral dose 30, 60, 90 and 200mg imrecoxib; cited from earlier work
[3] = Elderly Group (N=9), single oral 100 mg imrecoxib
[4] = Elderly Group (N=9), single oral 100 mg imrecoxib, subjects (%)
[5] = Non-Elderly Group (N=10), single oral 100 mg imrecoxib
[6] = Non-Elderly Group (N=10), single oral 100 mg imrecoxib, subjects (%)

CCCN1CC(c2ccc(S(C)(=O)=O)cc2)=C(c2ccc(C)cc2)C1=O [M0, imrecoxib]
Geometric Mean AUC0-∞ ([1]; Group A (N=10), non-elderly): 148 h*ng/m | Geometric Mean AUC0-∞ ([1]; Group B (N=9), elderly): 193 h*ng/m | Geometric Mean Ratio B/A of AUC0-t ([1]; elderly (B) / non-elderly (A)): 134% | Geometric Mean Ratio B/A of AUC0-∞ ([1]; elderly (B) / non-elderly (A)): 130% | Geometric Mean Ratio B/A of Cmax ([1]; elderly (B) / non-elderly (A)): 139% | All adverse events, Severity Grade I (Safety and tolerability; [3]): 2 | Aspartate transaminase increased, Severity Grade I (Safety and tolerability; [3]): 1 | Aspartate transaminase increased, Severity Grade II (Safety and tolerability; [3]): 0 | Aspartate transaminase increased, Severity Grade III (Safety and tolerability; [3]): 0 | Blood bilirubin increased, Severity Grade I (Safety and tolerability; [3]): 1 | Blood bilirubin increased, Severity Grade II (Safety and tolerability; [3]): 0 | Blood bilirubin increased, Severity Grade III (Safety and tolerability; [3]): 0 | Blood glucose increased, Severity Grade I (Safety and tolerability; [3]): 0 | Blood glucose increased, Severity Grade II (Safety and tolerability; [3]): 0 | Blood glucose increased, Severity Grade III (Safety and tolerability; [3]): 0 | White blood cell increased, Severity Grade I (Safety and tolerability; [3]): 0 | White blood cell increased, Severity Grade II (Safety and tolerability; [3]): 0 | White blood cell increased, Severity Grade III (Safety and tolerability; [3]): 0 | Acute upper respiratory infection, Incidence (%) (Safety and tolerability; [4]): 0(0.0%) | All adverse events, Incidence (%) (Safety and tolerability; [4]): 2(22.2%) | Aspartate transaminase increased, Incidence (%) (Safety and tolerability; [4]): 1(11.1%) | Blood bilirubin increased, Incidence (%) (Safety and tolerability; [4]): 1(11.1%) | Blood glucose increased, Incidence (%) (Safety and tolerability; [4]): 0(0.0%) | Fibrinogen decreased, Incidence (%) (Safety and tolerability; [4]): 0(0.0%) | White blood cell increased, Incidence (%) (Safety and tolerability; [4]): 0(0.0%) | All adverse events, Severity Grade I (Safety and tolerability; [5]): 2 | Aspartate transaminase increased, Severity Grade I (Safety and tolerability; [5]): 0 | Aspartate transaminase increased, Severity Grade II (Safety and tolerability; [5]): 0 | Aspartate transaminase increased, Severity Grade III (Safety and tolerability; [5]): 0 | Blood bilirubin increased, Severity Grade I (Safety and tolerability; [5]): 0 | Blood bilirubin increased, Severity Grade II (Safety and tolerability; [5]): 0 | Blood bilirubin increased, Severity Grade III (Safety and tolerability; [5]): 0 | Blood glucose increased, Severity Grade I (Safety and tolerability; [5]): 1 | Blood glucose increased, Severity Grade II (Safety and tolerability; [5]): 0 | Blood glucose increased, Severity Grade III (Safety and tolerability; [5]): 0 | Fibrinogen decreased, Severity Grade I (Safety and tolerability; [5]): 1 | White blood cell increased, Severity Grade I (Safety and tolerability; [5]): 1 | White blood cell increased, Severity Grade II (Safety and tolerability; [5]): 0 | White blood cell increased, Severity Grade III (Safety and tolerability; [5]): 0 | Aspartate transaminase increased, Incidence (%) (Safety and tolerability; [6]): 0(0.0%) | Blood bilirubin increased, Incidence (%) (Safety and tolerability; [6]): 0(0.0%) | Severity of all the AEs (Safety and tolerability; both groups, recovered without any medical intervention): mild | Gastrointestinal, cardiovascular or renal side effects observed (Safety and tolerability; both groups, single oral 100 mg imrecoxib): No concomitant gastrointestinal, cardiovascular or renal side effects | AEs considered to be ADRs (Safety and tolerability; elderly group): Increased aspartate transaminase and blood bilirubin | Tolerability (Safety and tolerability; non-elderly and elderly healthy subjects, oral): well tolerated | AEs regarded as adverse drug reaction (ADR) (Safety and tolerability; non-elderly group): increased blood glucose | IC50COX-1/IC50COX-2 value (COX-1/COX-2): 6.39 | IC50COX-1/IC50COX-2 value relative to celecoxib (COX-1/COX-2): 77% | Dose dependence of pharmacokinetics [2]: linear dynamic characteristics | Tmax [2]: about 2 hours

CS(=O)(=O)c1ccc(C2=C(c3ccccc3)C(=O)OC2)cc1 [rofecoxib]
IC50COX-1/IC50COX-2 value (COX-1/COX-2): above 213

Reference: article PMC9653025 (Drug Design, Development and Therapy, 2022)
